Among the data in ChEMBL document CHEMBL2390929, “New nitric oxide donating 1,2,4-triazole/oxime hybrids: synthesis, investigation of anti-inflammatory, ulceroginic liability and antiproliferative activities” (Bioorg Med Chem, 2013) are inhibition in vivo, Activity and UI values, retold here.

For data set [1], the system named is Rattus norvegicus. As to the kind of experiment: Antiinflammatory activity in albino rat assessed as inhibition of carrageenan-induced paw edema at 0.28 mmol/kg, po after 1 hr relative to control. It is filed as functional. The method in brief:
(§1)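 Adult male albino rats (120–140 g), four per group, fasted 24 h with water allowed. Test agent suspended in 0.5% w/v aqueous CMC and given orally at 0.28 mmol/kg; controls received CMC alone. After 30 min, 0.1 mL fresh 1% carrageenan in saline was injected subplantar into the right hind paw and saline into the left. Paw thickness was measured by Vernier caliper; % inhibition = [(VR−VL)control − (VR−VL)treated]/(VR−VL)control ×100. Mean ± SEM, one-way ANOVA.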

Data set [2] in a line: Induction of nitric oxide release in phosphate buffer at pH 7.4 at 0.1 mM after 3 hrs by Griess method in presence of 0.5 mM of N-acetylcysteine. Format: physicochemical. The settings on record: pH 7.4, 3 h, 100 µM. The gist of the method: (§2)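 Compound in DMF diluted to final 10^-4 M in 1:1 50 mM phosphate buffer pH 7.4/MeOH with 5×10^-4 M N-acetylcysteine, 37 °C. Aliquot mixed with Griess reagent, 10 min at room temperature, A546 read. Nitrite quantified against sodium nitrite standards (10–80 nmol/mL); NO expressed as mol/mol. n = 4 reaction mixtures per compound.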

Data set [3] deals with Rattus norvegicus. The experiment in a line: Antiinflammatory activity in albino rat assessed as inhibition of carrageenan-induced paw edema at 0.28 mmol/kg, po after 4 hrs relative to control. Format: functional. The method in brief: as §1
In general terms: Carrageenan injected into the paw causes an acute inflammation.

For data set [4], the system named is Rattus norvegicus. The experiment in a line: Antiinflammatory activity in albino rat assessed as inhibition of carrageenan-induced paw edema at 0.28 mmol/kg, po after 5 hrs relative to control. It is filed as functional. The method in brief: as §1
Data set [5] in a line: Induction of nitric oxide release in phosphate buffer at pH 7.4 at 0.1 mM after 2 hrs by Griess method in presence of 0.5 mM of N-acetylcysteine. It is filed as physicochemical. The settings on record: pH 7.4, 2 h, 100 µM. The method in brief: as §2
Data set [6] can be described thus: Induction of nitric oxide release in phosphate buffer at pH 7.4 at 0.1 mM after 5 hrs by Griess method in presence of 0.5 mM of N-acetylcysteine. Format: physicochemical. The following applies: pH 7.4, 5 h, 100 µM. The method in brief: as §2
Background: Nitrite, measured by Griess reagent, commonly stands in for NO production.

Data set [7] can be described thus: Induction of nitric oxide release in phosphate buffer at pH 7.4 at 0.1 mM after 6 hrs by Griess method in presence of 0.5 mM of N-acetylcysteine. It is filed as physicochemical. The following applies: pH 7.4, 6 h, 100 µM. The gist of the method: as §2
The nature of data set [8]: Induction of nitric oxide release in phosphate buffer at pH 7.4 at 0.1 mM after 1 hr by Griess method in presence of 0.5 mM of N-acetylcysteine. The following applies: pH 7.4, 1 h, 100 µM. Format: physicochemical. The method in brief: as §2
Data set [9] has as its system Rattus norvegicus. As to the kind of experiment: Antiinflammatory activity in albino rat assessed as inhibition of carrageenan-induced paw edema at 0.28 mmol/kg, po after 3 hrs relative to control. It is filed as functional. The gist of the method: as §1
A short description of data set [10]: Induction of nitric oxide release in phosphate buffer at pH 7.4 at 0.1 mM after 4 hrs by Griess method in presence of 0.5 mM of N-acetylcysteine. Format: physicochemical. The following applies: pH 7.4, 4 h, 100 µM. The gist of the method: as §2
For data set [11], the system named is Rattus norvegicus. As to the kind of experiment: Antiinflammatory activity in albino rat assessed as inhibition of carrageenan-induced paw edema at 0.28 mmol/kg, po after 2 hrs relative to control. It is filed as functional. The gist of the method: as §1
Data set [12] has as its system Rattus norvegicus. As to the kind of experiment: Gastrointestinal toxicity in albino rat assessed as ulcer index at 0.28 mmol/kg, po (reference value: 0.60 +/- 0.05). Format: organism-based. The settings on record: in vivo.
The test system of data set [13] is Rattus norvegicus. The experiment in a line: Gastrointestinal toxicity in albino rat assessed as histopathological analysis at 0.28 mmol/kg, po using haematoxylin and eosin staining by light microscopic analysis. It is filed as organism-based. The settings on record: in vivo. The gist of the method: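 Adult male albino rats (120–140 g, Minia University), groups of four, fasted 24 h with water allowed. Oral dose 0.28 mmol/kg suspended in 0.5% aqueous CMC; vehicle-only controls. Gastric sections dewaxed, stained with haematoxylin 5–7 min, differentiated in 1% HCl/70% alcohol, counterstained with 1% eosin 10 min. Cleared in xylene, mounted, examined by light microscopy at ×400.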

As for `CCn1c(SC/C(=N/O)c2ccccc2)nnc1-c1ccc(OC)cc1`, the inhibition in vivo at 280 µmol/kg with Rattus norvegicus [1] was determined as 69%; with Rattus norvegicus [3], 78%; in the data set on Rattus norvegicus [4], 71%; in the data set with Rattus norvegicus [9], 75%; in the data set with Rattus norvegicus [11], 72%. The Activity in [2] amounted to 0.14 mol/mol; in data set [5], 0.11 mol/mol; in data set [6], 0.14 mol/mol; in data set [7] it was 0.12 mol/mol; in data set [8], 0.08 mol/mol; in [10] it was 0.19 mol/mol. For the same compound, the UI in the data set on Rattus norvegicus [12] was determined as 2.53.

As to `CCn1c(SC/C(=N/O)c2ccccc2)nnc1-c1cc(OC)c(OC)c(OC)c1`, the inhibition in vivo at 280 µmol/kg in the data set with Rattus norvegicus [1] turned out to be 63%; in the data set with Rattus norvegicus [3], 79%; in the data set on Rattus norvegicus [4] it was 74%; in the data set on Rattus norvegicus [9], 69%; in the data set with Rattus norvegicus [11] it was 67%. Moreover, the Activity in [2] came to 0.12 mol/mol; in [5], 0.12 mol/mol; in data set [6], 0.18 mol/mol; in data set [7] it was 0.14 mol/mol; in [8], 0.11 mol/mol; in data set [10], 0.21 mol/mol. In addition, in the data set with Rattus norvegicus [12], the UI turned out to be 3.66.

In the case of `C=CCn1c(SCC(=O)c2ccccc2)nnc1-c1ccccc1`, the inhibition in vivo at 280 µmol/kg in the data set on Rattus norvegicus [1] worked out at 43%; with Rattus norvegicus [3] it was 66%; in the data set with Rattus norvegicus [4], 66%; in the data set with Rattus norvegicus [9], 70%; in the data set on Rattus norvegicus [11], 58%. The UI in the data set with Rattus norvegicus [12] is listed as 2.44.

Regarding `C=CCn1c(SCC(=O)c2ccccc2)nnc1-c1ccc(OC)cc1`, the inhibition in vivo at 280 µmol/kg with Rattus norvegicus [1] turned out to be 49%; in the data set with Rattus norvegicus [3] it was 67%; with Rattus norvegicus [4] it was 61%; in the data set with Rattus norvegicus [9], 63%; in the data set on Rattus norvegicus [11], 53%. Moreover, the UI in the data set with Rattus norvegicus [12] came out at 5.34.

Consider `C=CCn1c(SCC(=O)c2ccccc2)nnc1-c1ccc(OC)c(OC)c1`, for which the inhibition in vivo at 280 µmol/kg was 61% with Rattus norvegicus [1]; 72% with Rattus norvegicus [3]; 62% in the data set with Rattus norvegicus [4]; 64% in the data set with Rattus norvegicus [9]; 63% in the data set on Rattus norvegicus [11]. Further, the UI with Rattus norvegicus [12] worked out at 4.26.

In the case of `C=CCn1c(SCC(=O)c2ccccc2)nnc1-c1cc(OC)c(OC)c(OC)c1`, the inhibition in vivo at 280 µmol/kg with Rattus norvegicus [1] stood at 49%; in the data set on Rattus norvegicus [3], 66%; in the data set with Rattus norvegicus [4] it was 60%; with Rattus norvegicus [9], 66%; in the data set on Rattus norvegicus [11] it was 62%. Further, the UI in the data set on Rattus norvegicus [12] worked out at 6.39.

With `CCn1c(SCC(=O)c2ccccc2)nnc1-c1ccccc1`, the inhibition in vivo at 280 µmol/kg in the data set with Rattus norvegicus [1] amounted to 52%; in the data set on Rattus norvegicus [3], 63%; with Rattus norvegicus [4], 51%; in the data set with Rattus norvegicus [9], 61%; in the data set with Rattus norvegicus [11] it was 55%. Further, the UI in the data set on Rattus norvegicus [12] is given as 4.49.

Consider `CCn1c(SCC(=O)c2ccccc2)nnc1-c1ccc(OC)cc1`, for which the inhibition in vivo at 280 µmol/kg was determined as 53% in the data set on Rattus norvegicus [1]; 70% in the data set with Rattus norvegicus [3]; 61% in the data set on Rattus norvegicus [4]; 67% in the data set on Rattus norvegicus [9]; 60% in the data set on Rattus norvegicus [11]. Also, the UI in the data set with Rattus norvegicus [12] amounted to 6.59.

`CCn1c(SCC(=O)c2ccccc2)nnc1-c1ccc(OC)c(OC)c1`: the inhibition in vivo at 280 µmol/kg was 42% in the data set with Rattus norvegicus [1]; 73% in the data set with Rattus norvegicus [3]; 69% with Rattus norvegicus [4]; 61% in the data set with Rattus norvegicus [9]; 55% with Rattus norvegicus [11]. Also, in the data set on Rattus norvegicus [13], the Activity result is “Non-toxic”. Moreover, the UI with Rattus norvegicus [12] is 7.36.

For the compound `CCn1c(SCC(=O)c2ccccc2)nnc1-c1cc(OC)c(OC)c(OC)c1`, the inhibition in vivo at 280 µmol/kg turned out to be 29% in the data set on Rattus norvegicus [1]; 72% in the data set on Rattus norvegicus [3]; 59% in the data set on Rattus norvegicus [4]; 49% with Rattus norvegicus [9]; 41% with Rattus norvegicus [11]. The UI in the data set on Rattus norvegicus [12] is 3.42.

As to `O=C(CSc1nnc(-c2ccccc2)n1-c1ccccc1)c1ccccc1`, the inhibition in vivo at 280 µmol/kg with Rattus norvegicus [1] was 53%; in the data set on Rattus norvegicus [3], 68%; in the data set with Rattus norvegicus [4], 63%; in the data set on Rattus norvegicus [9], 64%; in the data set with Rattus norvegicus [11], 60%. For the same compound, the UI in the data set with Rattus norvegicus [12] turned out to be 9.58.

As for `COc1ccc(-c2nnc(SCC(=O)c3ccccc3)n2-c2ccccc2)cc1`, the inhibition in vivo at 280 µmol/kg came out at 52% in the data set on Rattus norvegicus [1]; 68% with Rattus norvegicus [3]; 61% in the data set on Rattus norvegicus [4]; 58% in the data set on Rattus norvegicus [9]; 57% in the data set on Rattus norvegicus [11]. Also, in the data set on Rattus norvegicus [12], the UI is 8.74.

Turning to `COc1ccc(-c2nnc(SCC(=O)c3ccccc3)n2-c2ccccc2)cc1OC`, the inhibition in vivo at 280 µmol/kg was 56% in the data set on Rattus norvegicus [1]; 65% in the data set on Rattus norvegicus [3]; 59% with Rattus norvegicus [4]; 59% with Rattus norvegicus [9]; 57% in the data set with Rattus norvegicus [11]. Also, the UI with Rattus norvegicus [12] is recorded as 9.41.

Turning to `COc1cc(-c2nnc(SCC(=O)c3ccccc3)n2-c2ccccc2)cc(OC)c1OC`, the inhibition in vivo at 280 µmol/kg in the data set on Rattus norvegicus [1] was found to be 44%; in the data set on Rattus norvegicus [3], 73%; with Rattus norvegicus [4], 72%; in the data set on Rattus norvegicus [9], 68%; in the data set on Rattus norvegicus [11], 51%. For the same compound, the UI with Rattus norvegicus [12] worked out at 5.29.

For `C=CCn1c(SC/C(=N\O)c2ccccc2)nnc1-c1ccccc1`, the inhibition in vivo at 280 µmol/kg in the data set on Rattus norvegicus [1] came to 58%; in the data set on Rattus norvegicus [3], 77%; with Rattus norvegicus [4] it was 68%; with Rattus norvegicus [9], 65%; with Rattus norvegicus [11] it was 60%. In addition, the Activity is listed as 0.13 mol/mol in [2]; 0.1 mol/mol in data set [5]; 0.22 mol/mol in data set [6]; 0.17 mol/mol in data set [7]; 0.06 mol/mol in [8]; 0.16 mol/mol in data set [10]. Also, in the data set with Rattus norvegicus [12], the UI came to 2.3.

On to `C=CCn1c(SC/C(=N/O)c2ccccc2)nnc1-c1ccc(OC)cc1`, for which the inhibition in vivo at 280 µmol/kg in the data set with Rattus norvegicus [1] came to 61%; with Rattus norvegicus [3], 76%; in the data set on Rattus norvegicus [4], 57%; with Rattus norvegicus [9], 67%; with Rattus norvegicus [11], 66%. Besides, the Activity in [2] worked out at 0.12 mol/mol; in [5] it was 0.12 mol/mol; in data set [6], 0.15 mol/mol; in data set [7] it was 0.14 mol/mol; in data set [8], 0.09 mol/mol; in data set [10] it was 0.15 mol/mol. Moreover, in the data set on Rattus norvegicus [12], the UI is 1.14.

With `C=CCn1c(SC/C(=N/O)c2ccccc2)nnc1-c1cc(OC)c(OC)c(OC)c1`, the inhibition in vivo at 280 µmol/kg with Rattus norvegicus [1] came out at 61%; in the data set with Rattus norvegicus [3] it was 73%; in the data set on Rattus norvegicus [4], 77%; in the data set on Rattus norvegicus [9] it was 70%; with Rattus norvegicus [11], 68%. Further, the Activity in data set [2] is given as 0.12 mol/mol; in data set [5], 0.1 mol/mol; in [6] it was 0.17 mol/mol; in data set [7], 0.17 mol/mol; in data set [8] it was 0.08 mol/mol; in [10] it was 0.13 mol/mol. Also, the UI in the data set with Rattus norvegicus [12] worked out at 5.52.

By inhibition in vivo is commonly meant the change of the read-out against control, counted positive when it falls.
